Results as given in ChEMBL document CHEMBL2169820, “Synthesis and biological activities of polyquinoline derivatives: new Bcl-2 family protein modulators” (Eur J Med Chem, 2012).
Active and inactive are the calls of the source. No cut-off for these calls is given here.

What follows are compounds tested on BP3 (assay: Induction of apoptosis in human BP3 cells at 5 uM incubated for 24 hrs by Annexin V and propidium iodide staining based FACS method). Settings: not given.
Type: functional, cell-based
Outline: (§1)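 Cells grown in RPMI with 10% FBS, 2 mM glutamine, 10 mM Hepes and gentamicin. Exposed to compound for 24 h, then labelled with Annexin V and propidium iodide and read by flow cytometry. Specific viability = (% viable treated × 100)/% viable untreated.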

Structure (SMILES)	Activity
CC(C)=CCC[C@]1(C)C=Cc2c(O)c3c(c(CC=C(C)C)c2O1)O[C@]12C(=C[C@@H]4C[C@H]1C(C)(C)O[C@@]2(C/C=C(/C)C(=O)O)C4=O)C3=O	inactive

The compounds below were run on IM-9 (assay: Induction of apoptosis in human IM9 cells at 10 uM incubated for 24 hrs by Annexin V and propidium iodide staining based FACS method). Settings: not given.
Type: functional, cell-based
Outline: (§2)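 Tumour lines grown in RPMI with 10% FBS, 2 mM glutamine, 10 mM Hepes and gentamicin; PBMC from healthy donors, purified on Ficoll gradient, same medium. Cells exposed 24 h, then Annexin V/propidium iodide labelling and flow cytometry. Specific viability = (% viable treated × 100)/% viable untreated.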

Structure (SMILES)	Activity
CC(C)c1cc(-c2cc3ccccc3nc2N2CCCC2)cc2nc(N3CCCC3)ccc12	inactive
CCOc1ccc2c(C(C)C)cc(-c3cc4ccccc4nc3N3CCOCC3)cc2n1	inactive
COC1=CC(c2cc3ccccc3[nH]2)=N/C1=C\c1[nH]c(C)cc1C [OBATOCLAX]	Active
CN(C)CC[C@H](CSc1ccccc1)Nc1ccc(S(=O)(=O)NC(=O)c2ccc(N3CCN(Cc4ccccc4-c4ccc(Cl)cc4)CC3)cc2)cc1[N+](=O)[O-]	Active
CCOc1ccc2c(C(C)C)cc(-c3cc4ccccc4nc3N3CCCC3)cc2n1	Active
CCCOc1nc2ccccc2cc1-c1cc(C(C)C)c2ccc(N3CCOCC3)nc2c1	inactive

What follows are compounds tested on PBMC (assay: Induction of apoptosis in human PBMCs at 5 or 10 uM incubated for 24 hrs by Annexin V and propidium iodide staining based FACS method). Settings: not given.
Type: cell-based
Outline: as §2

Structure (SMILES)	Activity
CCOc1ccc2c(C(C)C)cc(-c3cc4ccccc4nc3N3CCCC3)cc2n1	Non-toxic

These compounds were tested against Apoptosis regulator Bcl-2 (Homo sapiens, UniProt P10415) (assay: Inhibition of GST-tagged recombinant Bcl2 interaction with biotinylated Bim peptide by ELISA based competitive binding assay). Settings: not given.
Apoptosis regulator Bcl-2, sequence (P10415 whole entry): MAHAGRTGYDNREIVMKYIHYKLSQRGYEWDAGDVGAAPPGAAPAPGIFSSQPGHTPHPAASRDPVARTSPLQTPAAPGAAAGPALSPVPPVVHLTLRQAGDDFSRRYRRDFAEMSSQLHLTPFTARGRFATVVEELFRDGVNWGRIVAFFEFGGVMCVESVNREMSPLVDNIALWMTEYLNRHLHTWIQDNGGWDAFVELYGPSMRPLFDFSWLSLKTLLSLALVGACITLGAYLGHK
Outline: (§3)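 Plates coated with anti-GST antibody (1 µg/mL, overnight, 4 °C), blocked in PBS/1% BSA. GST-tagged Bcl-xL, Bcl-2, Bfl-1 or Mcl-1 (10 ng/mL) bound 2 h, RT. Compound added for 1 h, then biotinylated Bim peptide (1 nM) for 1 h. HRP-streptavidin detection, acid stop, OD 450 nm; EC50 derived.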

Structure (SMILES)	EC50 [µM]
CC(C)c1cc(-c2cc3ccccc3nc2N2CCCC2)cc2nc(N3CCCC3)ccc12	1.4
CCOc1ccc2c(C(C)C)cc(-c3cc4ccccc4nc3N3CCOCC3)cc2n1	2.7
COC1=CC(c2cc3ccccc3[nH]2)=N/C1=C\c1[nH]c(C)cc1C [OBATOCLAX]	0.3
CCCOc1ccc2c(C(C)C)cc(-c3cc4ccccc4nc3N3CCOCC3)cc2n1	9.2
CCOc1ccc2c(C(C)C)cc(-c3cc4ccccc4nc3N3CCCC3)cc2n1	3.5
CCCOc1nc2ccccc2cc1-c1cc(C(C)C)c2ccc(N3CCOCC3)nc2c1	6.6

The compounds below were run on MEF (assay: Induction of cell death in mouse MEF cells containing Bax/Bak double knock out at 10 uM by Annexin V and propidium iodide staining based FACS method). Settings: not given.
Type: functional
Outline: (§4)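 Wild-type and DKO MEFs kept in DMEM with 10% FBS, 2 mM glutamine, 10 mM Hepes and gentamicin. Cultured in medium alone or with compound, staurosporine 1 µM as reference. Viability read by flow cytometry; mean ± SEM of 3 independent experiments.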

Structure (SMILES)	Activity
COC1=CC(c2cc3ccccc3[nH]2)=N/C1=C\c1[nH]c(C)cc1C [OBATOCLAX]	inactive
CN(C)CC[C@H](CSc1ccccc1)Nc1ccc(S(=O)(=O)NC(=O)c2ccc(N3CCN(Cc4ccccc4-c4ccc(Cl)cc4)CC3)cc2)cc1[N+](=O)[O-]	inactive

What follows are compounds tested on RS4-11 (assay: Induction of apoptosis in human RS4:11 cells at 5 uM incubated for 24 hrs by Annexin V and propidium iodide staining based FACS method). Settings: not given.
Type: functional, cell-based
Outline: as §1

Structure (SMILES)	Activity
CC(C)=CCC[C@]1(C)C=Cc2c(O)c3c(c(CC=C(C)C)c2O1)O[C@]12C(=C[C@@H]4C[C@H]1C(C)(C)O[C@@]2(C/C=C(/C)C(=O)O)C4=O)C3=O	inactive

Each compound was assayed against Induced myeloid leukemia cell differentiation protein Mcl-1 (Homo sapiens, UniProt Q07820) (assay: Inhibition of GST-tagged recombinant Mcl1 interaction with biotinylated Bim peptide by ELISA based competitive binding assay). Settings: not given.
Induced myeloid leukemia cell differentiation protein Mcl-1, sequence (Q07820 whole entry): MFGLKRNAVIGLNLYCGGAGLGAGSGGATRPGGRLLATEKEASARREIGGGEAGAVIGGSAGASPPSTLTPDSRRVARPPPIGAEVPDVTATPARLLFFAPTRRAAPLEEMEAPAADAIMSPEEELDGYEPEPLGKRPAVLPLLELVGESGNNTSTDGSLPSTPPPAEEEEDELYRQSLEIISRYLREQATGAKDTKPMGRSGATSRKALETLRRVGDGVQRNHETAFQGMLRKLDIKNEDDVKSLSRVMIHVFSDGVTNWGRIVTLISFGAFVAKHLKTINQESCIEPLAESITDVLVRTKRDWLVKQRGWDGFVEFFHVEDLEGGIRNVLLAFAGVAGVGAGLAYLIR
Outline: as §3

Structure (SMILES)	EC50 [µM]
CC(C)c1cc(-c2cc3ccccc3nc2N2CCCC2)cc2nc(N3CCCC3)ccc12	2.3
CCOc1ccc2c(C(C)C)cc(-c3cc4ccccc4nc3N3CCOCC3)cc2n1	3.5
COC1=CC(c2cc3ccccc3[nH]2)=N/C1=C\c1[nH]c(C)cc1C [OBATOCLAX]	0.5
CCCOc1ccc2c(C(C)C)cc(-c3cc4ccccc4nc3N3CCOCC3)cc2n1	7.9
CCOc1ccc2c(C(C)C)cc(-c3cc4ccccc4nc3N3CCCC3)cc2n1	2.1
CCCOc1nc2ccccc2cc1-c1cc(C(C)C)c2ccc(N3CCOCC3)nc2c1	11.6

These compounds were tested on MEF (assay: Induction of cell death in mouse MEF cells containing Bax/Bak double knock out at 1.25 to 10 uM by Annexin V and propidium iodide staining based FACS method). Settings: not given.
Type: functional
Outline: as §4

Structure (SMILES)	Activity
CCOc1ccc2c(C(C)C)cc(-c3cc4ccccc4nc3N3CCCC3)cc2n1	inactive

These compounds were tested on MEF (assay: Induction of cell death in mouse MEF cells containing Bax/Bak double knock out at 1 uM by Annexin V and propidium iodide staining based FACS method). Settings: not given.
Type: functional
Outline: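 Wild-type and Bax/Bak double-knockout MEFs were grown in DMEM with 10% FBS, 2 mM glutamine, 10 mM Hepes and gentamicin. They were treated for 24 h and stained with propidium iodide, with or without Annexin V, then analysed by flow cytometry. Data are mean ± SEM of 3 independent experiments.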

Structure (SMILES)	Activity
CC(C)=CCC[C@]1(C)C=Cc2c(O)c3c(c(CC=C(C)C)c2O1)O[C@]12C(=C[C@@H]4C[C@H]1C(C)(C)O[C@@]2(C/C=C(/C)C(=O)O)C4=O)C3=O	Active

The compounds below were run against T1, Bcl-2-related protein A1 (Homo sapiens, UniProt Q16548) (assay: Inhibition of GST-tagged recombinant Bfl1 interaction with biotinylated Bim peptide by ELISA based competitive binding assay). Settings: not given.
T1 sequence (Q16548 whole entry): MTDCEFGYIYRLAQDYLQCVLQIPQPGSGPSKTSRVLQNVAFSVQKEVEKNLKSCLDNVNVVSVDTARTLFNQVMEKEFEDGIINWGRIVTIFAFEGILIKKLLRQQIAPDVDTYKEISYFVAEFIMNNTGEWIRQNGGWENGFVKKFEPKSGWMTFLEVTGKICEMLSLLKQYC
Outline: as §3

Structure (SMILES)	EC50 [µM]
CC(C)c1cc(-c2cc3ccccc3nc2N2CCCC2)cc2nc(N3CCCC3)ccc12	21.5
CCOc1ccc2c(C(C)C)cc(-c3cc4ccccc4nc3N3CCOCC3)cc2n1	24
COC1=CC(c2cc3ccccc3[nH]2)=N/C1=C\c1[nH]c(C)cc1C [OBATOCLAX]	0.6
CCCOc1ccc2c(C(C)C)cc(-c3cc4ccccc4nc3N3CCOCC3)cc2n1	8.2
CCOc1ccc2c(C(C)C)cc(-c3cc4ccccc4nc3N3CCCC3)cc2n1	25.5
CCCOc1nc2ccccc2cc1-c1cc(C(C)C)c2ccc(N3CCOCC3)nc2c1	17.8

Each compound was assayed on RS4-11 (assay: Induction of apoptosis in human RS4:11 cells at 10 uM incubated for 24 hrs by Annexin V and propidium iodide staining based FACS method). Settings: not given.
Type: functional, cell-based
Outline: as §2

Structure (SMILES)	Activity
CC(C)c1cc(-c2cc3ccccc3nc2N2CCCC2)cc2nc(N3CCCC3)ccc12	inactive
CCOc1ccc2c(C(C)C)cc(-c3cc4ccccc4nc3N3CCOCC3)cc2n1	inactive
COC1=CC(c2cc3ccccc3[nH]2)=N/C1=C\c1[nH]c(C)cc1C [OBATOCLAX]	Active
CN(C)CC[C@H](CSc1ccccc1)Nc1ccc(S(=O)(=O)NC(=O)c2ccc(N3CCN(Cc4ccccc4-c4ccc(Cl)cc4)CC3)cc2)cc1[N+](=O)[O-]	Active
CCOc1ccc2c(C(C)C)cc(-c3cc4ccccc4nc3N3CCCC3)cc2n1	Active
CCCOc1nc2ccccc2cc1-c1cc(C(C)C)c2ccc(N3CCOCC3)nc2c1	inactive

What follows are compounds tested against T2, Bcl-2-like protein 1 (Homo sapiens, UniProt Q07817) (assay: Inhibition of GST-tagged recombinant Bcl-XL interaction with biotinylated Bim peptide by ELISA based competitive binding assay). Settings: not given.
T2 sequence (Q07817 whole entry): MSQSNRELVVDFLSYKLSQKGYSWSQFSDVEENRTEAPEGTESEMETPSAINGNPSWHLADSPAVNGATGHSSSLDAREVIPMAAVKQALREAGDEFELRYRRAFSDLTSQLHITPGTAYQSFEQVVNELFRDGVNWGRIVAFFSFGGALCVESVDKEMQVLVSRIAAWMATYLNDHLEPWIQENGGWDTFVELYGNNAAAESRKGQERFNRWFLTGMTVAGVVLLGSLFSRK
Outline: as §3

Structure (SMILES)	EC50 [µM]
CC(C)c1cc(-c2cc3ccccc3nc2N2CCCC2)cc2nc(N3CCCC3)ccc12	> 100
CCOc1ccc2c(C(C)C)cc(-c3cc4ccccc4nc3N3CCOCC3)cc2n1	14.6
COC1=CC(c2cc3ccccc3[nH]2)=N/C1=C\c1[nH]c(C)cc1C [OBATOCLAX]	0.9
CCCOc1ccc2c(C(C)C)cc(-c3cc4ccccc4nc3N3CCOCC3)cc2n1	> 100
CCOc1ccc2c(C(C)C)cc(-c3cc4ccccc4nc3N3CCCC3)cc2n1	6.2
CCCOc1nc2ccccc2cc1-c1cc(C(C)C)c2ccc(N3CCOCC3)nc2c1	> 100

What follows are compounds tested on IM-9 (assay: Induction of apoptosis in human IM9 cells at 5 uM incubated for 24 hrs by Annexin V and propidium iodide staining based FACS method). Settings: not given.
Type: functional, cell-based
Outline: as §1

Structure (SMILES)	Activity
CC(C)=CCC[C@]1(C)C=Cc2c(O)c3c(c(CC=C(C)C)c2O1)O[C@]12C(=C[C@@H]4C[C@H]1C(C)(C)O[C@@]2(C/C=C(/C)C(=O)O)C4=O)C3=O	inactive

Each compound was assayed against T2, Bcl-2-like protein 1 (assay: Inhibition of Bcl-XL-mediated cell death reduction expressed in serum starved mouse 3T3 cells assessed as residual cell viability at 5 uM incubated for 96 hrs by propidium iodide staining based FACS method). Settings: NIH3T3.
Outline: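 3T3 cells infected with pMig-hBcl-xL vector to overexpress human Bcl-xL, maintained in DMEM/10% FBS. Compound 5 µM given under serum starvation; % residual viability scored at 96 h by propidium iodide staining and FACS.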

Structure (SMILES)	Activity [%]
CC(C)c1cc(-c2cc3ccccc3nc2N2CCCC2)cc2nc(N3CCCC3)ccc12	4.37
CCOc1ccc2c(C(C)C)cc(-c3cc4ccccc4nc3N3CCOCC3)cc2n1	37.9
CCCOc1ccc2c(C(C)C)cc(-c3cc4ccccc4nc3N3CCOCC3)cc2n1	32.7
CCOc1ccc2c(C(C)C)cc(-c3cc4ccccc4nc3N3CCCC3)cc2n1	0.42
CCCOc1nc2ccccc2cc1-c1cc(C(C)C)c2ccc(N3CCOCC3)nc2c1	55.5

What follows are compounds tested on BP3 (assay: Induction of apoptosis in human BP3 cells at 10 uM incubated for 24 hrs by Annexin V and propidium iodide staining based FACS method). Settings: not given.
Type: functional, cell-based
Outline: as §2

Structure (SMILES)	Activity
CC(C)c1cc(-c2cc3ccccc3nc2N2CCCC2)cc2nc(N3CCCC3)ccc12	inactive
CCOc1ccc2c(C(C)C)cc(-c3cc4ccccc4nc3N3CCOCC3)cc2n1	inactive
COC1=CC(c2cc3ccccc3[nH]2)=N/C1=C\c1[nH]c(C)cc1C [OBATOCLAX]	Active
CCCOc1ccc2c(C(C)C)cc(-c3cc4ccccc4nc3N3CCOCC3)cc2n1	inactive
CN(C)CC[C@H](CSc1ccccc1)Nc1ccc(S(=O)(=O)NC(=O)c2ccc(N3CCN(Cc4ccccc4-c4ccc(Cl)cc4)CC3)cc2)cc1[N+](=O)[O-]	Active
CCOc1ccc2c(C(C)C)cc(-c3cc4ccccc4nc3N3CCCC3)cc2n1	inactive
CCCOc1nc2ccccc2cc1-c1cc(C(C)C)c2ccc(N3CCOCC3)nc2c1	inactive
